Here are results for five compounds from ChEMBL document CHEMBL1212928, “Synthesis and resolution of cis-(+/-)-methyl (1R,2S/1S,2R)-2-[(4-hydroxy-4-phenylpiperidin-1-yl)methyl]-1-(4-methylphenyl)cyclopropanecarboxylate [(+/-)-PPCC)]: new sigma receptor ligands with neuroprotective effect” (J Med Chem, 2010).

Calls of active or inactive are those of the source. The rule behind the calls is not given here.

The nature of experiment [1]: Neuroprotective activity against glutamate-induced transglutaminase-2 expression albino rat astrocytes assessed as reduction in transglutaminase level at 25 uM by immunoblotting. The experiment is classed as functional, cell-based. The conditions noted are these: Astrocyte. The procedure, abridged: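 Primary rat neocortical astroglial cultures at 14 DIV, about 90-95% GFAP-positive. Exposed for 24 h to ligand at 25 μM, with or without glutamate at 500 μM. TG2 expression was measured by immunoblot with densitometry and compared against control and glutamate-alone cultures.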
On the technique in general: A western blot detects proteins with antibodies after separation by electrophoresis.

Experiment [2] relates to Astrocyte. Briefly: Neuroprotective activity against glutamate-induced ROS production in albino rat astrocytes assessed as dichlorofluresceine produced per gram of protein per 30 mins at 25 uM by spectrofluorimetry (RVb = 4.45 +/- 0.51 nmol). Type of experiment: functional.
The test system of experiment [3] is Astrocyte. Briefly: Neuroprotective activity against glutamate-induced GSH depletion in rat astrocytes assessed as GSH level at 25 uM measured per gram of protein by spectrofluorimetry (RVb = 9.08 +/- 0.9 […]). The experiment is classed as functional.
Experiment [4] can be described thus: (§1) Displacement of [3H]-DTG from sigma2 opioid receptor by liquid scintillation counting. More on the design: species or system Cavia porcellus. (In general: Displacement assays read how much labelled ligand stays bound in the presence of the test substance.)
For experiment [5], the target named is Sigma non-opioid intracellular receptor 1 (Cavia porcellus, UniProt Q60492). Briefly: Displacement of [3H](+)-pentazocine from guinea pig sigma1 opioid receptor by liquid scintillation counting.
Experiment [6] deals with Rattus norvegicus. Nature of the experiment: Analgesic activity in Sprague-Dawley rat assessed as reduction in (-)-U50,488H-induced tail flick latency at 1 mg/kg, sc pretreated 30 mins prior to (-)-U50,488H challenge. The experiment is classed as functional, organism-based. More on the design: dose 1 mg/kg. The procedure, abridged:
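Rat tail-flick test. Ligand given systemically at 1 mg/kg sc as a pretreatment before a KOP agonist. Tail-flick latency was followed over the observation period, with basal latency also recorded.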

For experiment [7], the species on record is Cavia porcellus. Described as §1.

Sequence of Sigma non-opioid intracellular receptor 1 (Q60492 whole entry): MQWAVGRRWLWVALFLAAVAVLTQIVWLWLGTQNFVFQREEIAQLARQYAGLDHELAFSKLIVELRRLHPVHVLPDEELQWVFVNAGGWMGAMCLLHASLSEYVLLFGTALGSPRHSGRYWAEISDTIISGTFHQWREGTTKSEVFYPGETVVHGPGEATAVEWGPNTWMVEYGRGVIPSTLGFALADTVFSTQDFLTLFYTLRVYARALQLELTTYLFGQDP

Regarding `CC[C@H]1C[C@H]2C[C@H]3c4[nH]c5ccc(OC)cc5c4CCN(C2)[C@@H]13` [IBOGAINE], the result in experiment [1] was inactive. Besides, the Activity in experiment [2] is on record as 5.82 nmol; in experiment [3] it was 7.95 nmol.

Usually Ki stands for a dissociation constant, usually derived from enzyme kinetics or from competition with a known ligand. High values mean weaker binding, low ones tighter binding. `COC(=O)C1(c2ccc(C)cc2)CC1CN1CCC(O)(c2ccccc2)CC1` (racemic): the result in experiment [1] was inactive. For the same compound, the Ki in experiment [4] was determined as 20.8 nM; in experiment [5] it was 1.8 nM. The Activity in experiment [2] came out at 5.51 nmol; in experiment [3] it was 8.05 nmol.

For `COC(=O)[C@@]1(c2ccc(C)cc2)C[C@H]1CN1CCC(O)(c2ccccc2)CC1`, the outcome in experiment [6] was Active. The result in experiment [1] was inactive. Also, the values for the Activity in experiment [7], in experiment [2] and in experiment [3] were 103 nM, 3.67 nmol and 14.87 nmol, respectively. The same compound registered a Ki in experiment [5] of 13 nM.

`CC(C)=CCN1CC[C@]2(C)c3cc(O)ccc3C[C@H]1[C@H]2C` [(+)-PENTAZOCINE]: the outcome in experiment [1] was Active. The Activity in experiment [2] amounted to 3.46 nmol; in experiment [3], 14.15 nmol.

As to `COC(=O)[C@]1(c2ccc(C)cc2)C[C@@H]1CN1CCC(O)(c2ccccc2)CC1`, in experiment [1], the result was Active. The Ki in experiment [4] is 50.2 nM; in experiment [5] it was 1.9 nM. Also, the Activity is on record as 3.05 nmol in experiment [2] and 13.44 nmol in experiment [3].
